Source: ChEMBL document CHEMBL2311390, “Synthesis and preliminary evaluation of pharmacological properties of some piperazine derivatives of xanthone” (Bioorg Med Chem, 2013)

Tests used:
[1] = test system: Rattus norvegicus; assay: Cardiotoxicity in Wistar rat assessed as QT interval at 2.5 mg/kg, iv after 10 mins by ECG analysis; type: toxicity, organism-based; design: dose 2.5 mg/kg, route intravenous; settings: in vivo
[2] = test system: Rattus norvegicus; assay: Cardiotoxicity in Wistar rat assessed as PQ interval at 2.5 mg/kg, iv after 5 mins by ECG analysis; type: toxicity, organism-based; design: dose 2.5 mg/kg, route intravenous; settings: in vivo
Summary of the method: (§1)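 Male normotensive Wistar rats (170–350 g, groups of six) were anaesthetised. Compound was given iv at 1 mL/kg. ECG was recorded just before dosing and at 1, 5 and 15 min after, and PQ, QRS and QT intervals and heart rate were read. Groups were compared by one-way ANOVA.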

[3] = test system: Rattus norvegicus; assay: Cardiotoxicity in Wistar rat assessed as PQ interval at 2.5 mg/kg, iv after 10 mins by ECG analysis; type: toxicity, organism-based; design: dose 2.5 mg/kg, route intravenous; settings: in vivo
[4] = test system: Rattus norvegicus; assay: Hypotensive activity in normotensive Wistar rat assessed as reduction of diastolic blood pressure at 0.31 mg/kg, iv after 5 mins; type: functional, Artery
Summary of the method: (§2)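 Male normotensive Wistar rats were anaesthetised with thiopental 75 mg/kg ip. The right carotid artery was cannulated with heparinised saline for pressure recording. After 5 min of stabilisation, compound was injected into the tail vein at 1 mL/kg. Systolic and diastolic pressure were followed up to 60 min. Data are means ± SEM of 5–6 rats, analysed by one-way ANOVA.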

[5] = test system: Rattus norvegicus; assay: Cardiotoxicity in Wistar rat assessed as QRS interval at 2.5 mg/kg, iv after 10 mins by ECG analysis; type: toxicity, organism-based; design: dose 2.5 mg/kg, route intravenous; settings: in vivo
[6] = test system: Rattus norvegicus; assay: Cardiotoxicity in Wistar rat assessed as hear beats per min at 2.5 mg/kg, iv after 15 mins by ECG analysis; type: toxicity, organism-based; design: dose 2.5 mg/kg, route intravenous; settings: in vivo, 0.25 h; summary of the method: as §1
[7] = test system: Rattus norvegicus; assay: Hypotensive activity in normotensive Wistar rat assessed as reduction of diastolic blood pressure at 0.16 mg/kg, iv after 20 mins; type: functional, Artery; summary of the method: as §2
[8] = test system: Rattus norvegicus; assay: Cardiotoxicity in Wistar rat assessed as PQ interval at 2.5 mg/kg, iv after 15 mins by ECG analysis; type: toxicity, organism-based; design: dose 2.5 mg/kg, route intravenous; settings: in vivo, 0.25 h; summary of the method: as §1
[9] = test system: Rattus norvegicus; assay: Cardiotoxicity in Wistar rat assessed as hear beats per min at 2.5 mg/kg, iv after 10 mins by ECG analysis; type: toxicity, organism-based; design: dose 2.5 mg/kg, route intravenous; settings: in vivo
[10] = test system: Rattus norvegicus; assay: Cardiotoxicity in Wistar rat assessed as QRS interval at 2.5 mg/kg, iv after 5 mins by ECG analysis; type: toxicity, organism-based; design: dose 2.5 mg/kg, route intravenous; settings: in vivo; summary of the method: as §1
[11] = test system: Rattus norvegicus; assay: Cardiotoxicity in Wistar rat assessed as QRS interval at 2.5 mg/kg, iv after 15 mins by ECG analysis; type: toxicity, organism-based; design: dose 2.5 mg/kg, route intravenous; settings: in vivo, 0.25 h; summary of the method: as §1
[12] = test system: Rattus norvegicus; assay: Cardiotoxicity in Wistar rat assessed as QT interval at 2.5 mg/kg, iv after 15 mins by ECG analysis; type: toxicity, organism-based; design: dose 2.5 mg/kg, route intravenous; settings: in vivo, 0.25 h; summary of the method: as §1
[13] = test system: Rattus norvegicus; assay: Antiarrhythmic activity in iv dosed Wistar rat adrenaline-induced arrhythmia model assessed as reduction of heart-rhythm disturbance administered 15 mins adrenaline-challenge; type: functional; settings: 0.25 h
Summary of the method: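 Anaesthetised male Wistar rats (thiopental 75 mg/kg ip). Test compound iv at 1 mL/kg, given 15 min before adrenaline 20 µg/kg iv. Activity means no premature beats and inhibition of arrhythmia, judged against a control group. There were three dose groups of six rats. ED50 with confidence limits was calculated by the Litchfield–Wilcoxon method.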

[14] = test system: Rattus norvegicus; assay: Cardiotoxicity in Wistar rat assessed as hear beats per min at 2.5 mg/kg, iv after 5 mins by ECG analysis; type: toxicity, organism-based; design: dose 2.5 mg/kg, route intravenous; settings: in vivo; summary of the method: as §1
[15] = test system: Rattus norvegicus; assay: Hypotensive activity in normotensive Wistar rat assessed as reduction of diastolic blood pressure at 0.31 mg/kg, iv after 30 mins; type: functional, Artery; summary of the method: as §2
[16] = Displacement of [3H]CGP-12177 from beta1-adrenergic receptor in rat cerebral cortex by liquid scintillation counting; type: tissue-based
Summary of the method: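 Rat cerebral cortex was homogenised in ice-cold 50 mM Tris-HCl pH 7.6 and spun at 20,000 g for 20 min at 0–4 °C, then washed once. Radioligands: [3H]prazosin 0.2 nM for α1, [3H]clonidine 2 nM for α2, [3H]CGP-12177 0.2 nM for β1. Test compounds were run at 7–8 concentrations from 10^-11 to 10^-4 M. Nonspecific binding was defined with phentolamine (α1), clonidine (α2) or propranolol (β1). Counting was by liquid scintillation, in duplicate. Ki was derived by Cheng–Prusoff from 2–3 experiments.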

[17] = test system: Rattus norvegicus; assay: Cardiotoxicity in Wistar rat assessed as QT interval at 2.5 mg/kg, iv after 5 mins by ECG analysis; type: toxicity, organism-based; design: dose 2.5 mg/kg, route intravenous; settings: in vivo; summary of the method: as §1
[18] = test system: Rattus norvegicus; assay: Cardiotoxicity in Wistar rat assessed as QRS interval at 10 mg/kg, iv after 5 mins by ECG analysis; type: toxicity, organism-based; design: dose 10 mg/kg, route intravenous; settings: in vivo
Summary of the method: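 Male normotensive Wistar rats, 170–350 g, six per group. Compound given iv at a constant volume of 1 mL/kg. ECG was recorded just before dosing and at 1, 5 and 15 min after. PQ, QRS and QT intervals and heart rate were read from the trace. Groups were compared by one-way ANOVA.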

[19] = test system: Rattus norvegicus; assay: Hypotensive activity in normotensive Wistar rat assessed as reduction of diastolic blood pressure at 2.5 mg/kg, iv after 20 mins; type: functional, Artery
Summary of the method: (§3)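 Male normotensive Wistar rats (170–350 g) were anaesthetised with thiopental 75 mg/kg ip. The right carotid artery was cannulated with heparin-saline tubing for pressure recording. After a 5 min stabilisation, compound was injected into a caudal vein at 1 mL/kg. Systolic and diastolic pressure were followed up to 60 min. Data are means ± SEM of 5–6 animals, compared by one-way ANOVA.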

[20] = test system: Rattus norvegicus; assay: Cardiotoxicity in Wistar rat assessed as QT interval at 5 mg/kg, iv after 10 mins by ECG analysis; type: toxicity, organism-based; design: dose 5 mg/kg, route intravenous; settings: in vivo
[21] = test system: Rattus norvegicus; assay: Hypotensive activity in normotensive Wistar rat assessed as reduction of systolic blood pressure at 2.5 mg/kg, iv after 5 mins; type: functional, Artery; summary of the method: as §3
[22] = test system: Rattus norvegicus; assay: Cardiotoxicity in Wistar rat assessed as QRS interval at 5 mg/kg, iv after 10 mins by ECG analysis; type: toxicity, organism-based; design: dose 5 mg/kg, route intravenous; settings: in vivo
[23] = test system: Rattus norvegicus; assay: Hypotensive activity in normotensive Wistar rat assessed as reduction of systolic blood pressure at 2.5 mg/kg, iv after 60 mins; type: functional, Artery; summary of the method: as §3
[24] = test system: Rattus norvegicus; assay: Hypotensive activity in normotensive Wistar rat assessed as reduction of diastolic blood pressure at 2.5 mg/kg, iv after 60 mins; type: functional, Artery; summary of the method: as §3
[25] = test system: Rattus norvegicus; assay: Hypotensive activity in normotensive Wistar rat assessed as reduction of systolic blood pressure at 2.5 mg/kg, iv after 30 mins; type: functional, Artery; summary of the method: as §3
[26] = test system: Rattus norvegicus; assay: Cardiotoxicity in Wistar rat assessed as PQ interval at 5 mg/kg, iv after 10 mins by ECG analysis; type: toxicity, organism-based; design: dose 5 mg/kg, route intravenous; settings: in vivo
[27] = test system: Rattus norvegicus; assay: Hypotensive activity in normotensive Wistar rat assessed as reduction of diastolic blood pressure at 2.5 mg/kg, iv after 10 mins; type: functional, Artery; summary of the method: as §3
[28] = test system: Rattus norvegicus; assay: Hypotensive activity in normotensive Wistar rat assessed as reduction of diastolic blood pressure at 2.5 mg/kg, iv after 5 mins; type: functional, Artery; summary of the method: as §3
[29] = test system: Rattus norvegicus; assay: Hypotensive activity in normotensive Wistar rat assessed as reduction of systolic blood pressure at 2.5 mg/kg, iv after 20 mins; type: functional, Artery; summary of the method: as §3
[30] = test system: Rattus norvegicus; assay: Hypotensive activity in normotensive Wistar rat assessed as reduction of diastolic blood pressure at 2.5 mg/kg, iv after 30 mins; type: functional, Artery; summary of the method: as §3
[31] = test system: Rattus norvegicus; assay: Hypotensive activity in normotensive Wistar rat assessed as reduction of systolic blood pressure at 2.5 mg/kg, iv after 10 mins; type: functional, Artery; summary of the method: as §3

COc1ccccc1N1CCN(CCCOc2cccc3c(=O)c4ccccc4oc23)CC1.Cl
Activity [1]: 69.8 ms
Activity [2]: 43 ms
Activity [3]: 43.2 ms
Activity [4]: 107.2 mmHg
Activity [5]: 20.6 ms
Activity [6]: 295.7 bpm
Activity [7]: 101 mmHg
Activity [8]: 43.5 ms
Activity [9]: 306.7 bpm
Activity [10]: 20.4 ms
Activity [11]: 20.3 ms
Activity [12]: 71.8 ms
ED50 [13]: 0.69 mg/kg
Activity [14]: 314.4 bpm
Activity [15]: 103.3 mmHg
Ki [16]: 3.2 µM
Activity [17]: 70 ms

COc1ccccc1N1CCN(CC(COc2cccc3c(=O)c4ccccc4oc23)OC(C)=O)CC1.Cl (racemic)
Activity [1]: 60 ms
Activity [2]: 48 ms
Activity [3]: 48 ms
Activity [5]: 19 ms
Activity [6]: 366.3 bpm
Activity [8]: 48 ms
Activity [9]: 369 bpm
Activity [10]: 19 ms
Activity [11]: 19 ms
Activity [12]: 60 ms
ED50 [13]: 0.87 mg/kg
Activity [14]: 375 bpm
Ki [16]: 11.2 µM
Activity [17]: 61.8 ms

COc1ccccc1N1CCN(CC(O)COc2cccc3c(=O)c4ccccc4oc23)CC1.Cl (racemic)
Activity [1]: 68.2 ms
Activity [2]: 44.3 ms
Activity [3]: 43.3 ms
Activity [4]: 102.8 mmHg
Activity [5]: 19.8 ms
Activity [6]: 303.3 bpm
Activity [7]: 103.8 mmHg
Activity [8]: 42.8 ms
Activity [9]: 315.2 bpm
Activity [10]: 19.6 ms
Activity [11]: 20.2 ms
Activity [12]: 68.4 ms
ED50 [13]: 0.88 mg/kg
Activity [14]: 341.2 bpm
Activity [15]: 100.6 mmHg
Ki [16]: 7.6 µM
Activity [17]: 69.7 ms

Cl.Cl.Cl.O=c1c2ccc(Cl)cc2oc2c(OCC(O)CN3CCN(CCOc4ccccc4)CC3)cccc12 (racemic)
Activity [18]: 18.8 ms

Cl.Cl.Cl.O=c1c2ccc(Cl)cc2oc2c(OCC(O)CN3CCN(C/C=C/c4ccccc4)CC3)cccc12 (racemic)
Activity [19]: 110.4 mmHg
Activity [20]: 74.7 ms
Activity [21]: 125 mmHg
Activity [22]: 20.2 ms
Activity [23]: 126.8 mmHg
Activity [24]: 108.6 mmHg
Activity [25]: 129.8 mmHg
Activity [26]: 46 ms
Activity [27]: 110.6 mmHg
Ki [16]: 43 µM
Activity [28]: 103.2 mmHg
Activity [29]: 130.8 mmHg
Activity [30]: 110.8 mmHg
Activity [31]: 133 mmHg

Cl.Cl.Cl.O=c1c2ccc(Cl)cc2oc2c(OCC(O)CN3CCN(Cc4ccccc4)CC3)cccc12 (racemic)
Activity [19]: 134.5 mmHg
Activity [21]: 147.2 mmHg
Activity [23]: 151.2 mmHg
Activity [24]: 134.2 mmHg
Activity [18]: 19.2 ms
Activity [25]: 152.2 mmHg
Activity [27]: 132.2 mmHg
Activity [28]: 128.7 mmHg
Activity [29]: 152.5 mmHg
Activity [30]: 134.2 mmHg
Activity [31]: 149.5 mmHg

Cl.Cl.O=c1c2ccccc2oc2c(OCC(O)CN3CCN(C/C=C/c4ccccc4)CC3)cccc12 (racemic)
Activity [19]: 114 mmHg
Activity [20]: 77 ms
Activity [21]: 144.2 mmHg
Activity [22]: 23.5 ms
Activity [23]: 125.6 mmHg
Activity [24]: 105 mmHg
Activity [25]: 132.6 mmHg
Activity [26]: 41.7 ms
Activity [27]: 117.2 mmHg
Ki [16]: 5.2 µM
Activity [28]: 118.4 mmHg
Activity [29]: 139.8 mmHg
Activity [30]: 110.8 mmHg
Activity [31]: 144.2 mmHg
